In the library only some 1.8% were active in any assay of this set; here they are far more common.
mABHD4 FP: ABHD4 (mouse) inhibition, primary FP screen; Q8VD66; 370,000 compounds, 0.54% hits; inhibition, % at 8.92 µM; purified mABHD4, FP-Rh probe fluorescence polarization;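 active means inhibition exceeding the mean over every tested compound plus 3 SD, cut at about 30% in these data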;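 further: 0% = plate median of compound wells and 100% = S159A mutant with DMSO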
Target sequence (Q8VD66 whole entry, looked up): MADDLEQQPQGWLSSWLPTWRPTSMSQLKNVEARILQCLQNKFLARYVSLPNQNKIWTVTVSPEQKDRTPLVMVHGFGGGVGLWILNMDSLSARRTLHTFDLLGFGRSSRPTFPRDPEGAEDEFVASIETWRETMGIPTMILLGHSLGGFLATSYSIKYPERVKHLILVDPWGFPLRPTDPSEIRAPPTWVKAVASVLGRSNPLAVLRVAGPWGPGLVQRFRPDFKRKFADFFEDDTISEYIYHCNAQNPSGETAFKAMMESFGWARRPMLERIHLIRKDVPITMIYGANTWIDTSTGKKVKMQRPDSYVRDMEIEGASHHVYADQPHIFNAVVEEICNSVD
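Doses – 8.92 µM, single dose · Material – wild-type mouse ABHD4 protein · Replication – single well per compound (singlicate) · Measure – percent inhibition of probe binding, normalized to plate controls · Schedule – 45 min compound pre-incubation plus 60 min probe step, 25 °C · Detection – fluorescence polarization with parallel and perpendicular emission, 525/598 nm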
HTRA1 inhibitor: HTRA1 (human) protease inhibition. 340,000 compounds, 0.5% hits. recombinant HTRA1, FP-rhodamine activity-based probe, fluorescence polarization. Q92743. AID 504803. inhibition, % at 5.96 µM; in the data active means inhibition above about 36%;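 further: 0% = enzyme with DMSO and 100% = wells lacking enzyme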
SIAE inh: human SIAE inhibition, primary screen; Q9HAT2; SIAE FP-Rh probe binding, fluorescence polarization; 370,000 compounds, 0.69% hits; inhibition, % at 9.66 µM;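 active means inhibition above a cutoff: mean of compounds within the control limits plus 3 SD of those, cut at about 17% in these data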;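 further: 0% = plate median of compound wells and 100% = probe without SIAE protein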
DDE Tn6 FP inh: disrupts Tn6 cyclic peptide binding to fibrin D-Dimer-E complex; P02675; Fibrin DD(E) TRITC-Tn6 fluorescence polarization displacement; inhibition, % at 8.3 µM; 370,000 compounds, 0.21% hits;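 active means inhibition above a per-campaign cutoff: mean of compounds within control limits plus 3 SD, cut at about 15% in these data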;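 further: 0% = median of all compound wells on the plate and 100% = blocking peptide control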
Target sequence (P02675 whole entry, looked up): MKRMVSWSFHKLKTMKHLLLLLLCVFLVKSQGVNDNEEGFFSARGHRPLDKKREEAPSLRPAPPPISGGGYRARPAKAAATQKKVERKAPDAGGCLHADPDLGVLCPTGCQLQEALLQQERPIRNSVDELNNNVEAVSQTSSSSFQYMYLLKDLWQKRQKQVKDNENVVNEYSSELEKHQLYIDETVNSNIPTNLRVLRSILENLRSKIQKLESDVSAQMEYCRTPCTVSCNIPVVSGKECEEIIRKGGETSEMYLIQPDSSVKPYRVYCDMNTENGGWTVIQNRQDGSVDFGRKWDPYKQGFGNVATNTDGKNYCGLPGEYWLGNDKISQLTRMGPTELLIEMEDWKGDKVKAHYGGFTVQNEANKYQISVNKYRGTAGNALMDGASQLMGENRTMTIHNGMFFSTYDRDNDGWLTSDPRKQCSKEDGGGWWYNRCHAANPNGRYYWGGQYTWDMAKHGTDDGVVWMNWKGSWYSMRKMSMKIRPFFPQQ
Tn7 DDE FP: inhibitors of Tn7 peptide binding to human fibrin DD(E); 370,000 compounds, 0.13% hits; inhibition, % at 8.3 µM; P02675; FP displacement of FITC-Tn7 peptide from fibrin DD(E); 0% = median of compound wells per plate;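 active means inhibition above the mean of compounds falling within the control limits plus 3 SD of them, cut at about 14% in these data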;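 further: 0% = plate median of compound wells and 100% = 10 µM Aha-Tn7 peptide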
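Assay system: Human clot-derived fibrin DD(E) complex | Buffer or medium: Tris/NaCl/CaCl2 buffer, pH 7.8 | Repeats: One replicate per compound | Benchmarks: Aha-Tn7 high control | Measure: % inhibition scaled between sample-field median and high-control FP | Schedule: 10 min plus 3 h, room temperature | Signal: Fluorescence polarization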
TCR CD3 inh: inhibitors of human TCR-CD3 interaction; TAMRA-labeled TCR probe fluorescence, biochemical; inhibition, % at 9.4 µM; 360,000 compounds, 0.37% hits; in the data active means inhibition above about 19%;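 further: recombinant mutant TCR 2C K166C tagged with TAMRA read by polarization; 0% = receptor in buffer alone and 100% = receptor with positive control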
DDE Tn7 confirm: confirmation of inhibitors of Tn7 binding to human fibrin DD(E) | FP displacement of TRITC-Tn7 peptide from DD(E); 0% set at plate's compound-well median | inhibition, % at 8.3 µM | AID 720628 | 460 compounds, 5% hits | shares compounds with Tn7 DDE FP;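 active means inhibition above the campaign cutoff, the mean of compounds within control limits plus 3 SD, cut at about 14% in these data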;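 further: 100% = median FP of high control wells holding Aha-Tn7 inhibitor peptide; displacers lower polarization since freed probe rises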
DDE Tn7 FP ctr: counter-screen for inhibitors of Tn7 peptide binding to fibrin DD(E) | 460 compounds, 3% hits | TRITC-Tn7 probe displacement, fluorescence polarization | shares compounds with Tn7 DDE FP | AID 720633 | inhibition, % at 8.3 µM;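 active means inhibition above the cutoff, the mean of compounds lying between the control bounds plus 3 SD of those compounds, cut at about 17% in these data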;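 further: 0% = median of compound sample wells and 100% = excess unlabeled Aha-Tn7 peptide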
An asterisk follows results filed as active; nt = not tested or not shown; ! = not active in a repeat.

SMILES | mABHD4 FP | HTRA1 inhibitor | SIAE inh | DDE Tn6 FP inh | Tn7 DDE FP | TCR CD3 inh | DDE Tn7 confirm | DDE Tn7 FP ctr
CC1=CC(C)(C)N2C(=O)C(=O)c3cc(OC(=O)c4ccco4)cc1c32 | 13.6 | nt | 6.2 | 1.5 | -4.2 | -2.2 | nt | nt
COc1ccccc1CNC(=O)COC(=O)/C=C/c1ccc2c(c1)OCO2 | 4.1 | 2.5 | -0.8 | 0.6 | 3.7 | -0.5 | nt | nt
Cc1cc(C)n(-c2nc3ccccc3c(=O)n2OCC(=O)Nc2c(C)cccc2C)n1 | 2.0 | 1.2 | -6.1 | 1.8 | 16.0* | 0.1 | -14.8 | -11.7
COc1ccc2[nH]c(=O)c(CN(C)C(=O)c3ccncc3)cc2c1 | -2.1 | -3.8 | 1.7 | -0.9 | 14.8* | 7.7 | -2.3 | -4.2
Cc1ccc(C2CC(=O)Nc3cc4c(cc32)OCO4)o1 (stereo not drawn) | 3.2 | 0.0 | 6.0 | 14.3 | 15.4* | -1.9 | 6.5 | 3.0
CC(=O)c1c(C)[nH]c(C(=O)NCCc2ccc(Cl)cc2)c1C | -0.5 | 3.6 | 1.9 | -4.8 | -3.6 | 0.8 | nt | nt
COc1cccc(OC)c1C(=O)Nc1sc2c(c1C#N)CCC2 | -13.4 | -6.3 | 2.9 | -2.2 | 13.8* | 5.3 | -5.4 | -8.9
Cc1ccc(NC(=O)/C(=C\c2ccc([N+](=O)[O-])cc2)NC(=O)c2ccccc2)cc1 | -9.9 | -6.8 | -15.8 | -4.7 | -1.1 | -2.0 | nt | nt
CC1=CC(C)(C)NC(=S)N1c1cccc(C)c1 | -2.4 | 1.6 | -4.3 | 5.0 | 14.2*! | 5.9 | 4.7 | -6.9
CCOc1ccc(NC(=O)CN2CCN(CC(=O)Nc3ccc4c(c3)OCCO4)CC2)cc1 | -5.8 | 8.6 | -2.1 | -1.1 | 15.3* | -1.0 | -1.0 | -4.4
CCCCNc1c(-c2ccc(-c3ccc(OC)cc3)c(OC)c2)nc2ccccn12 | 25.0 | -5.8 | 7.4 | 0.2 | 9.6 | 1.7 | nt | nt
COc1cc2c(c(OC)c1OC)-c1ccc(OC)c(=O)cc1[C@@H](NC(C)=O)CC2 | 0.6 | -1.8 | 1.0 | 2.3 | -2.3 | 7.8 | nt | nt
Cc1cc(C)c(-c2cc(NC(=O)COC(=O)c3ccc(C#N)cc3)n(-c3ccccc3)n2)cc1C | -35.2 | -41.7 | -38.5 | -0.4 | -6.0 | 5.1 | nt | nt
CCCCN(C)C(=O)c1cc2cc3ccc(OC)cc3nc2s1 | -0.2 | -84.5 | 3.8 | -1.6 | 14.5* | 3.4 | 4.2 | 4.6
Cc1cc2ncn(S(=O)(=O)N3CCCCC3)c2cc1C | 4.4 | -11.5 | -1.6 | 1.3 | 14.4* | -6.9 | -0.8 | -3.5
CC(C)c1nnc(N2C(=O)C(O)=C(C(=O)c3cccs3)C2c2ccccc2)s1 (stereo not drawn) | -23.3 | -10.1 | -20.8 | -5.5 | 30.5* | -5.4 | 3.1 | 0.0
Nc1nc(N)nc(-c2ccccn2)n1 | -0.8 | 5.9 | -4.9 | -5.2 | -7.2 | 6.2 | nt | nt
COc1ccc(/C=C2\CCc3c2nc2ccccc2c3C(=O)O)cc1OC | 12.5 | 8.1 | 8.8 | -9.5 | 23.3* | -0.5 | -6.0 | -13.4
O=[N+]([O-])c1cccc(NN=Nc2ccccc2)c1 | 7.1 | 4.1 | 2.9 | -1.6 | 0.2 | -6.0 | nt | nt
CC(OC(=O)c1ccco1)C(=O)Nc1ccc(Cl)cn1 (stereo not drawn) | 5.5 | 5.8 | -1.5 | 1.5 | 14.6* | -1.6 | -2.9 | -6.8
CC1(C(=O)NS(=O)(=O)c2ccccc2Cl)CCN1C(=O)CC1CC1 (stereo not drawn) | 6.4 | nt | -2.7 | 6.7 | -5.5 | -1.0 | nt | nt
CCc1n[nH]c(=S)n1/N=C/c1c(O)ccc2ccccc12 | -0.4 | 1.7 | 8.3 | -8.3 | 4.0 | 15.1 | nt | nt
CN(/N=C/c1ccccc1Cl)c1ncc(Cl)cc1C(F)(F)F | -1.8 | 2.9 | -1.7 | 6.3 | 10.5 | -3.2 | nt | nt
CCCc1c(C)nc(N2CCN(c3ccccc3OC)CC2)[nH]c1=O | 2.1 | 5.5 | 1.2 | 3.5 | -3.8 | 4.2 | nt | nt
O=C1CN(C(=O)c2ccc3nc(Cc4cccc(Cl)c4)oc3c2)CCN1 | 7.7 | 3.8 | 2.8 | 8.5 | 13.8* | 13.1 | 8.8 | 2.5
SMILES | mABHD4 FP | HTRA1 inhibitor | SIAE inh | DDE Tn6 FP inh | Tn7 DDE FP | TCR CD3 inh | DDE Tn7 confirm | DDE Tn7 FP ctr
CSc1ccccc1NC(=O)COC(=O)c1cnc(C)cn1 | -2.2 | -2.2 | 1.9 | -2.4 | 14.2* | -7.5 | -1.4 | -6.4
O=C1CCC/C(=N/NC(=O)c2sc3ccccc3c2Cl)C1 | 7.4 | -13.0 | -2.9 | -1.6 | 43.9* | -15.6 | -4.7 | -5.3
COC(=O)Cc1c(C)c2ccc(OCC(=O)N3CCC(C)CC3)c(C)c2oc1=O | 3.0 | -0.7 | -4.1 | 1.1 | -0.9 | 10.4 | nt | nt
CCc1nc2c(OCCc3cccc(OC)c3)cccn2c1N(C)C(=O)c1ccc(OC)cc1 | -1.6 | nt | 5.3 | 5.7 | -2.1 | -9.2 | nt | nt
NC(=S)N/N=C/c1ccc2ccccc2c1 | -0.8 | 0.7 | 2.4 | 1.2 | -3.8 | 13.6 | nt | nt
Cc1ccc(S(=O)(=O)NCCCNS(=O)(=O)c2ccc(C)cc2)cc1 | -5.0 | 10.0 | -5.4 | 5.7 | 2.0 | 8.2 | nt | nt
Cc1cc2c(cc1C)C(c1cccc([N+](=O)[O-])c1)CC(=O)N2 (stereo not drawn) | 10.2 | 4.0 | -7.8 | -3.3 | 14.3* | -0.6 | 3.5 | -2.8
Cc1cc(C)nc(NS(=O)(=O)c2ccc(N/C=C\C(=O)c3ccc(Cl)cc3)cc2)n1 | -11.1 | -24.5 | -4.3 | 0.3 | 14.3* | -3.1 | 0.8 | -7.0
COc1ccc(NC(=O)COC(=O)CC2Sc3ccccc3NC2=O)cc1 (stereo not drawn) | -2.2 | -6.4 | 1.6 | 1.8 | 14.8* | -2.3 | 3.5 | 4.3
COc1cc(C)c(Cl)c(C)c1S(=O)(=O)NCc1ccc2c(c1)OCO2 | -2.5 | -5.5 | -3.9 | 3.4 | 16.1* | -0.2 | -1.5 | -6.0
COc1ccc(C2=NN(C(=O)CCC(=O)O)C(c3ccccc3OC)C2)cc1 (stereo not drawn) | -6.3 | 7.8 | -2.1 | -2.3 | -1.8 | -5.7 | nt | nt
COCCN(C(=O)c1ccc(-c2ccc([N+](=O)[O-])cc2)o1)c1c(N)n(CC(C)C)c(=O)[nH]c1=O | 6.0 | 2.3 | -2.5 | -0.3 | 14.2* | -12.2 | 4.6 | 1.6
CN(C)S(=O)(=O)c1cccc(NC(=O)C2CCN(S(=O)(=O)c3cccs3)CC2)c1 | -2.4 | 0.7 | -5.2 | -4.5 | 14.1* | -0.8 | -6.1 | -7.0
COC(=O)[C@]12C[C@H](CC(=O)N3CCN(C(=O)c4ccco4)CC3)C(=O)N(Cc3cccc4ccccc34)C1=C[C@H](C(C)(C)C)O[C@@H]2C | -5.8 | nt | -7.7 | -1.6 | 1.2 | nt | nt | nt
Cn1c(=O)c(NC2CCCCC2)c2c3c(cccc31)C(=O)c1ccccc1-2 | 8.3 | -7.5 | -1.8 | -1.4 | 19.0* | 0.0 | 2.3 | 11.5
Cc1ccc(OCCC(=O)OCC(=O)N2CCN(S(=O)(=O)c3ccc(Cl)cc3)CC2)cc1 | -7.1 | 3.1 | 3.6 | 0.3 | 14.7* | -4.3 | -4.3 | -5.5
CC(=O)NC(c1cc(F)c2cccnc2c1O)C1CC1 (stereo not drawn) | 1.6 | 16.4 | -1.0 | 5.7 | -1.4 | 1.1 | nt | nt
